Consider 22 molecules from ChEMBL document CHEMBL5154815, “A Series of Substituted Bis-Aminotriazines Are Activators of the Natriuretic Peptide Receptor C” (J Med Chem, 2022).

Active and inactive are the calls of the source. The rule behind the calls is not given here. Where a SMILES comes first, the peptide text is derived from it.

In data set [1] the target is T1, Atrial natriuretic peptide receptor 3 (Homo sapiens) (UniProt P17342).
T1 sequence (whole entry): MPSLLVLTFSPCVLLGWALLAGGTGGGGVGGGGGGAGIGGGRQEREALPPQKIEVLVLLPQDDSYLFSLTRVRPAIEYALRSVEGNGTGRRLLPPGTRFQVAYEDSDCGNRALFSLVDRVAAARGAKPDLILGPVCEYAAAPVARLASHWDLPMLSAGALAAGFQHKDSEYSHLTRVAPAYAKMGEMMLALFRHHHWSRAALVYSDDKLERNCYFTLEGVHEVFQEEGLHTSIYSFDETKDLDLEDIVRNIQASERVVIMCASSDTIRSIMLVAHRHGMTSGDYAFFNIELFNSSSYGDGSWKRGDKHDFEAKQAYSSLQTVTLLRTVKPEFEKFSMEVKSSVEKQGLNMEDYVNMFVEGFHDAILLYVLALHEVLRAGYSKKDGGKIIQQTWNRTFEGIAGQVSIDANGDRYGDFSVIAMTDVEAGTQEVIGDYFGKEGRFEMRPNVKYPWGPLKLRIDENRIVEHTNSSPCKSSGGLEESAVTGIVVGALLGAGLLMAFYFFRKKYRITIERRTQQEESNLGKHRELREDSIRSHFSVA
As to the kind of experiment: Binding affinity to CM5 sensor chip immobilized human NPR-C (27 to 541 residues) assessed as maximum response by surface plasmon resonance analysis relative to control. An outline of the steps: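 SPR on CM5-immobilized NPR-C (27–541) in PBS-P with 1% DMSO, double-referenced. Observed Rmax was expressed as a percentage of theoretical Rmax. Theoretical Rmax was calculated from immobilized protein response, analyte and ligand molecular weights, and binding stoichiometry.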
For orientation: In SPR one partner is held on a chip, and binding of the other changes the refractive index at the surface.

Data set [2] has as its target T2, Atrial natriuretic peptide receptor 3 (Homo sapiens, UniProt P17342).
T2 sequence (P17342 whole entry): T1 sequence (whole entry)
As to the kind of experiment: Binding affinity to CM5 sensor chip immobilized human NPR-C (27 to 541 residues) assessed as dissociation constant by surface plasmon resonance analysis.

Data set [3] has as its target T3, Atrial natriuretic peptide receptor 3 (Rattus norvegicus, UniProt P41740).
T3 sequence (P41740 whole entry): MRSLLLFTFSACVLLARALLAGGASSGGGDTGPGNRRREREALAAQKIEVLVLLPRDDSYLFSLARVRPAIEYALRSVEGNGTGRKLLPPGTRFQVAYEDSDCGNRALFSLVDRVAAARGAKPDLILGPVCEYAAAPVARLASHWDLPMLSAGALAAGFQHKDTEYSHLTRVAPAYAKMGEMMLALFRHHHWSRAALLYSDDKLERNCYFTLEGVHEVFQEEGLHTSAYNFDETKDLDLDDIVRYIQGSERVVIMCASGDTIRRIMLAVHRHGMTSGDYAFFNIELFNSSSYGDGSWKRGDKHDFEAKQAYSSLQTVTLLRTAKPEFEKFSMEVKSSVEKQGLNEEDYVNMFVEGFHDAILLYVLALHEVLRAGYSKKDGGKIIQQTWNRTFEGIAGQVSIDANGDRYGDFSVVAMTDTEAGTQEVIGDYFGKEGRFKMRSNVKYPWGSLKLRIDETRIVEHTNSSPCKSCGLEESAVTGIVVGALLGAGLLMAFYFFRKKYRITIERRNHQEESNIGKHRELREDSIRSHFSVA
Put plainly: Agonist activity at NPRC in rat aorta assessed as vasorelaxation by Organ bath assay. The data set is classed as tissue-based.

In data set [4] the target is T3, Atrial natriuretic peptide receptor 3. Put plainly: Agonist activity at NPRC in rat small mesenteric arteries assessed as vasorelaxation by Organ bath assay. The data set is classed as tissue-based, Artery.
In data set [5] the target is T1, Atrial natriuretic peptide receptor 3 (Homo sapiens). Put plainly: Agonist activity at NPRC in human Hela cells assessed as decrease in forskolin-induced cAMP level at 100 uM relative to control. Also on record: scale not given: the % may be the effect or the level left. The data set is classed as cell-based. Background: Changes in cAMP serve as a functional read-out for many G protein-coupled receptors.

Data set [6] deals with T2, Atrial natriuretic peptide receptor 3. Put plainly: Displacement of Flu-P19 probe from human NPR-C (27 to 541 residues) by fluorescence polarization analysis. In short, it runs like this: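 Competition fluorescence polarization used NPR-C extracellular domain protein (20 nM final) and Flu-P19 probe (150 pM final) in PBS-P with 1% DMSO. Ligand ranged 600–0.274 μM, and samples were assembled on ice. Read-out was at ex 485/em 520 nm, normalized to buffer+probe and protein+probe controls and blanked with buffer alone. EC50 came from curve fitting.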
Background: Fluorescence polarisation rises when a labelled molecule tumbles more slowly, as on binding a larger partner.

Data set [7] addresses T4, Atrial natriuretic peptide receptor 3 (Mus musculus, UniProt P70180).
T4 sequence (P70180 whole entry): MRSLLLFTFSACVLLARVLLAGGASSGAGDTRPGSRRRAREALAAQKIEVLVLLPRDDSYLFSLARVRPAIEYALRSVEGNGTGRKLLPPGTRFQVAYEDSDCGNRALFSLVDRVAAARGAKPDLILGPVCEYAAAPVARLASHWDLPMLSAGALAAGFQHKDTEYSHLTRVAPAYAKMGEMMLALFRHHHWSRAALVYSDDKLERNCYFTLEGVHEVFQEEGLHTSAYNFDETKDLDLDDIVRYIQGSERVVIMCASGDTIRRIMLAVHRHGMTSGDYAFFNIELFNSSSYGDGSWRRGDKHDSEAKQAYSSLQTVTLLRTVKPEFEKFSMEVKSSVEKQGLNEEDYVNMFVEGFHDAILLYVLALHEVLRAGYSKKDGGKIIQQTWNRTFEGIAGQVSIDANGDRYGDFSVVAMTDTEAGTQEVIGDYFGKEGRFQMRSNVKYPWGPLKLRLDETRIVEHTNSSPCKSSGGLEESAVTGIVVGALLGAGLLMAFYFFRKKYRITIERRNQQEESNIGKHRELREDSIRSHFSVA
Put plainly: Agonist activity at NPRC in knock out mouse mesenteric arteries assessed as vasorelaxation by Organ bath assay. Type of data set: tissue-based, Artery.

Data set [8] can be described thus: Solubility of compound in PBS at 10 mM after 3 hrs by UV analysis. As to conditions: buffer, 10000 µM.
A short description of data set [9]: Protein binding in human plasma by equilibrium dialysis assay.
Data set [10] deals with Cytochrome P450 2C9 (Homo sapiens, UniProt P11712). Put plainly: Inhibition of CYP2C9 in human liver microsomes using diclofenac as substrate preincubated for 10 mins followed by NADPH addition and measured after 10 mins by LC/MS/MS analysis.
Sequence of Cytochrome P450 2C9 (P11712 whole entry): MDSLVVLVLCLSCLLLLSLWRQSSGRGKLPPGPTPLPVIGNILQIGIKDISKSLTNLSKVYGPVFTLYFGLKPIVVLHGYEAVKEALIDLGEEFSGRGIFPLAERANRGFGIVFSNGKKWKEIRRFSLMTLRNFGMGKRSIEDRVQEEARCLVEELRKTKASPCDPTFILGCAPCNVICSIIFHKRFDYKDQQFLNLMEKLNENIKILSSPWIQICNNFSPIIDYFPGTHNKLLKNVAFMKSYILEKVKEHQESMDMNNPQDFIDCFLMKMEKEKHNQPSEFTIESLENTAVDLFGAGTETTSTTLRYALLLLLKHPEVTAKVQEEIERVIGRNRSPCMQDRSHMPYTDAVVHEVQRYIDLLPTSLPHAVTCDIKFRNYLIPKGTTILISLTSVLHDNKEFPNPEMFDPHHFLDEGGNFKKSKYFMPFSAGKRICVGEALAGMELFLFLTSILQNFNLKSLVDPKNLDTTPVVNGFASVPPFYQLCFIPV
The target in data set [11] is T3, Atrial natriuretic peptide receptor 3. Put plainly: Agonist activity at NPRC in rat small mesenteric arteries assessed as vasorelaxation preincubated with M372049 for 15 mins followed by compound treatment by Organ bath assay. The data set is classed as tissue-based, Artery.
For data set [12], the target named is T4, Atrial natriuretic peptide receptor 3. Put plainly: Agonist activity at NPRC in wild type mouse mesenteric arteries assessed as vasorelaxation by Organ bath assay. Type of data set: tissue-based, Artery.
A short description of data set [13]: Stability of compound in pooled human plasma assessed as half life measured upto 120 mins by LC/MS/MS analysis. As to conditions: 2 h.
A short description of data set [14]: Stability in Sprague-Dawley rat hepatocytes assessed as clearance per […] at 1 uM after 20 mins by LC-MS/MS analysis. Type of data set: ADME, cell-based, Hepatocyte.
In data set [15] the target is Cytochrome P450 2C19 (Homo sapiens, UniProt P33261). Put plainly: Inhibition of CYP2C19 in human liver microsomes using S-mephenytoin as substrate preincubated for 10 mins followed by NADPH addition and measured after 20 mins by LC/MS/MS analysis.
Sequence of Cytochrome P450 2C19 (P33261 whole entry): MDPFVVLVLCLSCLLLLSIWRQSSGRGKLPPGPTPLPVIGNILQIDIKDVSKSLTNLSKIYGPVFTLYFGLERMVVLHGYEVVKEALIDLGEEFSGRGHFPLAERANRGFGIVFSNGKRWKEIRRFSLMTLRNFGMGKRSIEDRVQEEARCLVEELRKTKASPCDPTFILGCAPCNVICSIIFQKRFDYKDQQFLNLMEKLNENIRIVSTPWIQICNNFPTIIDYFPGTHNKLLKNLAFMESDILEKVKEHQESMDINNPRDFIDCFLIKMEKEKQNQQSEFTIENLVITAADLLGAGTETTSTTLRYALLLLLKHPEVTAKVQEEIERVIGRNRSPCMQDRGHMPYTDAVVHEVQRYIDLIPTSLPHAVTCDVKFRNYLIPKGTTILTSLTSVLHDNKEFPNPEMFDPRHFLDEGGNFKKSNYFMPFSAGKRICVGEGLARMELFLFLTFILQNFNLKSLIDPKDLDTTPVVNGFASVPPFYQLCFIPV
For data set [16] the following is noted: rat, hepatocytes, 20 min, 1 µM.
Data set [17] deals with T1, Atrial natriuretic peptide receptor 3 (Homo sapiens). As to the kind of experiment: Agonist activity at NPRC in human HeLa cells assessed as decrease in forskolin-induced cAMP level at 100 nM. The data set is classed as cell-based. As to conditions: filed as agonist.

For the molecule `CC(=O)Nc1ccc(Nc2ncnc(N[C@@H](Cc3ccc(O)cc3)C(=O)OC(C)(C)C)n2)cc1`, the Rmax in data set [1] is under 20%.

On to `CC(=O)Nc1ccc(Nc2ncnc(NC(C)(C)C(=O)OC(C)(C)C)n2)cc1`, for which, in [1], the Rmax was under 20%.

What is called Kd is the constant that tells how readily two partners part at equilibrium. Broadly, the EC50 is the concentration giving half of the maximal effect. Turning to `CC(=O)Nc1ccc(Nc2ncnc(N[C@@H](Cc3ccc(F)cc3)C(=O)OC(C)(C)C)n2)cc1`, in data set [2], the Kd came to 23.7 µM. Besides, the EC50 in [3] came out at 4.43 µM.

In the case of `CC(=O)Nc1ccc(Nc2ncnc(N[C@@H](C)C(=O)OC(C)(C)C)n2)cc1`, the EC50 stood at 3.45 µM in data set [4] and 78.1 µM in [3]. For the same molecule, the Rmax in data set [1] is under 20%.

In the case of `CCCCS(=O)(=O)Nc1ccc(Nc2nc(Cl)nc(N[C@@H](CC(C)C)C(=O)OC(C)(C)C)n2)cc1`, the Kd in [2] stood at 25.7 µM.

Take `CC(=O)Nc1ccc(Nc2ncnc(N[C@@H](CCc3ccccc3)C(=O)OC(C)(C)C)n2)cc1`: the Kd in data set [2] was 23.8 µM. Further, in data set [3], the EC50 was determined as 3.76 µM.

Turning to `CC(=O)Nc1ccc(Nc2ncnc(N[C@H](CC(C)C)C(=O)OC(C)(C)C)n2)cc1`, the Rmax in [1] is under 20%.

Take `CC(=O)Nc1ccc(Nc2ncnc(N[C@@H](Cc3ccccc3)C(=O)OC(C)(C)C)n2)cc1`: in [5], the Activity was 9.16%. The Kd in [2] worked out at 31.3 µM. The EC50 in [6] was determined as 32 µM.

For `CC(=O)Nc1ccc(Nc2ncnc(N[C@@H](CC(C)C)C(=O)OC(C)C)n2)cc1`, the Kd in data set [2] came out at 84.4 µM.

For the molecule `CC(=O)Nc1ccc(Nc2ncnc(N[C@H](COC(C)(C)C)CC(C)C)n2)cc1`, in [2], the Kd came out at 42.2 µM.

As for `CC(=O)Nc1ccc(Nc2ncnc(N[C@H](C(=O)OC(C)(C)C)C(C)(C)C)n2)cc1`, the Kd in data set [2] is 201 µM.

With `CC(C)C[C@H](Nc1nc(Cl)nc(Nc2ccc(NS(=O)(=O)c3ccccc3)cc2)n1)C(=O)OC(C)(C)C`, the Kd in [2] turned out to be 99 µM.

`CC(=O)Nc1ccc(Nc2ncnc(N[C@H](C(=O)OC(C)(C)C)C3CCCCC3)n2)cc1`: the Kd in [2] is 28 µM. Besides, the EC50 in data set [3] is 6.24 µM; in [6], 327 µM.

As to `CC(=O)Nc1ccc(Nc2ncnc(N[C@@H](CC(C)C)C(=O)OC3CCCC3)n2)cc1`, the Kd in data set [2] amounted to 25 µM.

Consider `CCCCS(=O)(=O)Nc1ccc(Nc2ncnc(N[C@@H](CC(C)C)C(=O)OC(C)(C)C)n2)cc1`, for which the Kd in [2] was determined as 45.1 µM.

`CC(=O)Nc1ccc(Nc2ncnc(N[C@@H](Cc3ccccc3)C(=O)O)n2)cc1`: the EC50 in [6] was determined as 60 µM.

Turning to `CC(=O)Nc1ccc(Nc2ncnc(N[C@H](C(=O)OC(C)(C)C)C(C)C)n2)cc1`, the Kd in data set [2] amounted to 79 µM.

As for `CC(=O)Nc1ccc(Nc2nc(Cl)nc(N[C@@H](CC(C)C)C(=O)OC(C)(C)C)n2)cc1`, the Kd in [2] worked out at 36.9 µM.

Usually solubility stands for how much of the substance goes into solution per volume. What is called IC50 is the concentration at which inhibition is half-maximal. Take `COC(=O)[C@H](CC(C)C)Nc1nc(Cl)nc(N[C@H]2CC[C@H](Nc3nc(Cl)nc(N[C@@H](CC(C)C)C(=O)OC)n3)CC2)n1`: the EC50 in [4] is 0.97 µM; in [7], 2.64 µM; in [3] it was 1.43 µM; in data set [11] it was 0.47 µM; in data set [12], 1.16 µM. Besides, the Activity in data set [5] stood at 31.4%. Also, the Kd in data set [2] was 95.7 µM. Moreover, in data set [8], the solubility is over 122.52 mg/mL. The PPB in data set [9] is 99.5%. Further, the IC50 turned out to be 4.96 µM in data set [10] and 37.8 µM in data set [15]. The figures for the t1/2 in [13] and in data set [16] were over 1 h and over 3.613 h, respectively. In addition, the CLH in data set [14] was under 0.64 µL/min.

In the case of `CC[C@H](C)[C@H](NC(=O)[C@H](CCCNC(=N)N)NC(=O)[C@H](CC(=O)O)NC(=O)[C@H](CCSC)NC(=O)[C@H](CCCNC(=N)N)NC(=O)CNC(=O)CNC(=O)[C@H](Cc1ccccc1)NC(=O)[C@H](CS)NC(=O)[C@H](CO)NC(=O)[C@H](CO)NC(=O)[C@@H](N)CCCNC(=N)N)C(=O)NCC(=O)N[C@@H](C)C(=O)N[C@@H](CS)C(=O)N[C@@H](CC(N)=O)C(=O)O` (H-RSSCFGGRMDRIGACN-OH), the outcome in data set [17] was Active.

As to `CC(=O)Nc1ccc(Nc2ncnc(NCC(=O)OC(C)(C)C)n2)cc1`, the Kd in data set [2] was found to be 832 µM.

With `CC(=O)Nc1ccc(Nc2ncnc(N[C@@H](CC(C)C)C(=O)OC(C)(C)C)n2)cc1`, the Activity in data set [5] is 20.6%. Besides, in [2], the Kd stood at 30.8 µM.
